For seven compounds, Ratio, zone of inhibition and MIC results are on record in ChEMBL document CHEMBL1932971, “Synthesis of uriedo and thiouriedo derivatives of peptide conjugated heterocycles - A new class of promising antimicrobials” (2012).

Holding throughout (type): functional
The subject of experiment [1] is Fusarium oxysporum. Nature of the experiment: Ratio of bavistin MIC to compound MIC for Fusarium oxysporum after 72 hrs by microdilution method.
Experiment [2] concerns Aspergillus niger. Nature of the experiment: Antifungal activity against Aspergillus niger at 30 ug/ml after 72 hrs by agar well diffusion method. The following applies: read-out: DIZ. The method in brief:
(§1)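 Fungal well diffusion. Inocula were subcultured in nutrient broth for one day, then spread on solidified medium. Compounds were made as a 1 mg/mL DMSO stock and diluted to 30 µg/mL final. Each 6 mm well got 0.1 mL. Controls were bavistin (reference) and DMSO (negative). Plates stood for 3 days at room temperature. Inhibition zone was measured in mm as the mean of three determinations.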

In experiment [3] the test system is Klebsiella pneumoniae. Nature of the experiment: Antibacterial activity against Klebsiella pneumoniae at 30 ug/ml after 24 hrs by agar well diffusion method. As to conditions: read-out: DIZ. The method in brief:
(§2)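 Agar well diffusion. Inocula were grown in nutrient broth at 37 °C for 24 h, then subcultured in nutrient broth at room temperature. Compounds were made as a 1 mg/mL DMSO stock and diluted to 30 µg/mL final. Nutrient agar plates were spread-inoculated and 6 mm wells each got 0.1 mL. Controls were amoxicillin (reference) and DMSO (negative). Incubation was 24 h at 37 °C. Inhibition zone was measured in mm as the mean of three determinations.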

Experiment [4] concerns Staphylococcus aureus. The experiment is described as follows: Antibacterial activity against coagulase-positive Staphylococcus aureus at 30 ug/ml after 24 hrs by agar well diffusion method. The following applies: read-out: DIZ. Summed up:
as §2

Experiment [5] concerns Fusarium oxysporum. The experiment is described as follows: Antifungal activity against Fusarium oxysporum at 30 ug/ml after 72 hrs by agar well diffusion method. The following applies: read-out: DIZ. The method in brief: as §1
Experiment [6] concerns Aspergillus niger. Nature of the experiment: Ratio of bavistin MIC to compound MIC for Aspergillus niger after 72 hrs by microdilution method.
Experiment [7] has as its system Aspergillus flavus. Nature of the experiment: Antifungal activity against Aspergillus flavus at 30 ug/ml after 72 hrs by agar well diffusion method. The following applies: read-out: DIZ. Summed up: as §1
For experiment [8], the system named is Xanthomonas oryzae. Nature of the experiment: Antibacterial activity against Xanthomonas oryzae at 30 ug/ml after 24 hrs by agar well diffusion method. The following applies: read-out: DIZ.
Experiment [9] deals with Aspergillus flavus. The experiment is described as follows: Ratio of bavistin MIC to compound MIC for Aspergillus flavus after 72 hrs by microdilution method.
Experiment [10] relates to Aspergillus flavus. The experiment is described as follows: Antifungal activity against Aspergillus flavus after 72 hrs by microdilution method.
For experiment [11], the system named is Aspergillus niger. Nature of the experiment: Antifungal activity against Aspergillus niger after 72 hrs by microdilution method.
Experiment [12] relates to Escherichia coli. The experiment is described as follows: Antibacterial activity against Escherichia coli at 30 ug/ml after 24 hrs by agar well diffusion method. As to conditions: read-out: DIZ. Summed up:
as §2

The test system of experiment [13] is Fusarium oxysporum. Nature of the experiment: Antifungal activity against Fusarium oxysporum after 72 hrs by microdilution method.
In experiment [14] the test system is Escherichia coli. Nature of the experiment: Antibacterial activity against Escherichia coli after 24 hrs by microdilution method.
The test system of experiment [15] is Staphylococcus aureus. Nature of the experiment: Antibacterial activity against coagulase-positive Staphylococcus aureus after 24 hrs by microdilution method.
Experiment [16] has as its system Klebsiella pneumoniae. The experiment is described as follows: Antibacterial activity against Klebsiella pneumoniae after 24 hrs by microdilution method.
The test system of experiment [17] is Xanthomonas oryzae. Nature of the experiment: Antibacterial activity against Xanthomonas oryzae after 24 hrs by microdilution method.

≈ marks a conversion by molar mass, not a printed value. Numbered stars: 1 amine (or outer) side, 2 acyl side, 3 side chain; on linkers, the order of the positions; unused ones are H or OH. Peptide text beside a SMILES is read from it. * marks the point of attachment. Piperazinyl(4-(2,3-Cl2Ph)) = Clc1cccc(N2CCN(*)CC2)c1Cl; Thiocarbamoyl(N-4-ClPh) = S=C(Nc1ccc(Cl)cc1)*; Thiocarbamoyl(N-2-FPh) = Fc1ccccc1NC(=S)*; NH(4-Cl-phenyl) = Clc1ccc(N*)cc1; X1 = Fc1ccc2c(C3CCN(*)CC3)noc2c1; NH(2-F-phenyl) = Fc1ccccc1N*; CO = O=C([*:1])[*:2]; OcHex = C1CCC(O*)CC1

In the case of `CC(C)[C@H](NC(=O)CNC(=O)[C@@H]1CCCN1C(=O)[C@H](Cc1ccccc1)NC(=O)CNC(=O)[C@H](CCC(=O)OC1CCCCC1)NC(=O)CNC(=O)Nc1ccccc1F)C(=O)NCC(=O)N[C@H](C(=O)N1CCC[C@H]1C(=O)NCC(=O)N[C@H](C(=O)NCC(=O)N[C@H](C(=O)N1CCC[C@H]1C(=O)NCC(=O)N[C@H](C(=O)NCC(=O)N[C@H](C(=O)N1CCC[C@H]1C(=O)NCC(=O)N[C@@H](Cc1ccccc1)C(=O)NCC(=O)N[C@@H](Cc1ccccc1)C(=O)N1CCC[C@H]1C(=O)NCC(=O)N[C@@H](Cc1ccccc1)C(=O)NCC(=O)N[C@@H](Cc1ccccc1)C(=O)N1CCC[C@H]1C(=O)N1CCC(c2noc3cc(F)ccc23)CC1)C(C)C)C(C)C)C(C)C)C(C)C)C(C)C` ({NH(2-F-phenyl)-CO}-GE(OcHex)GFPGVGVPGVGVPGVGVPGFGFPGFGFP-X1), the Ratio with Fusarium oxysporum [1], in the experiment on Aspergillus niger [6] and with Aspergillus flavus [9] was 10 in each case. Also, the zone of inhibition at 30 µg/mL with Aspergillus niger [2] was 46 mm; in the experiment with Klebsiella pneumoniae [3], 22 mm; in the experiment on Staphylococcus aureus [4] it was 22 mm; in the experiment on Fusarium oxysporum [5], 44 mm; with Aspergillus flavus [7] it was 43 mm; in the experiment on Xanthomonas oryzae [8], 21 mm. The zone of inhibition at 30 µg/mL in the experiment on Escherichia coli [12] was found to be 24 mm. Besides, the minimal inhibitory concentration (MIC) against Aspergillus flavus [10] came out at 1.25 µg/mL (≈ 0.395 µM); in the experiment on Aspergillus niger [11], 1.25 µg/mL (≈ 0.395 µM); with Fusarium oxysporum [13], 1.5 µg/mL (≈ 0.474 µM).

`CC(C)[C@H](NC(=O)CNC(=O)Nc1ccc(Cl)cc1)C(=O)NCC(=O)N[C@H](C(=O)N1CCC[C@H]1C(=O)N1CCC(c2noc3cc(F)ccc23)CC1)C(C)C` ({NH(4-Cl-phenyl)-CO}-GVGVP-X1): the MIC against Escherichia coli [14] is 9.25 µg/mL (≈ 11.8 µM); with Staphylococcus aureus [15] it was 8.75 µg/mL (≈ 11.2 µM); against Klebsiella pneumoniae [16], 6.75 µg/mL (≈ 8.62 µM); against Aspergillus flavus [10] it was 7.5 µg/mL (≈ 9.57 µM); in the experiment on Aspergillus niger [11], 6.5 µg/mL (≈ 8.3 µM); in the experiment on Xanthomonas oryzae [17], 8.5 µg/mL (≈ 10.9 µM). Also, the MIC against Fusarium oxysporum [13] was found to be 8.5 µg/mL (≈ 10.9 µM). Moreover, the zone of inhibition at 30 µg/mL came to 33 mm in the experiment on Aspergillus niger [2]; 29 mm with Klebsiella pneumoniae [3]; 27 mm in the experiment with Staphylococcus aureus [4]; 32 mm in the experiment on Fusarium oxysporum [5]; 29 mm in the experiment on Aspergillus flavus [7]; 26 mm in the experiment on Xanthomonas oryzae [8]. For the same compound, the zone of inhibition at 30 µg/mL in the experiment with Escherichia coli [12] amounted to 30 mm.

Consider `O=C(CNC(=S)Nc1ccc(Cl)cc1)N[C@@H](Cc1ccccc1)C(=O)NCC(=O)N[C@@H](Cc1ccccc1)C(=O)N1CCC[C@H]1C(=O)N1CCN(c2cccc(Cl)c2Cl)CC1` ({Thiocarbamoyl(N-4-ClPh)}-GFGFP-{Piperazinyl(4-(2,3-Cl2Ph))}), for which the minimal inhibitory concentration (MIC) in the experiment on Escherichia coli [14] was 6.75 µg/mL (≈ 7.45 µM); against Staphylococcus aureus [15] it was 6.25 µg/mL (≈ 6.9 µM); in the experiment with Klebsiella pneumoniae [16] it was 5 µg/mL (≈ 5.52 µM); with Aspergillus flavus [10], 6.5 µg/mL (≈ 7.17 µM); against Aspergillus niger [11], 5 µg/mL (≈ 5.52 µM); in the experiment with Xanthomonas oryzae [17], 6.75 µg/mL (≈ 7.45 µM). In addition, in the experiment with Fusarium oxysporum [13], the MIC turned out to be 6.25 µg/mL (≈ 6.9 µM). Besides, the zone of inhibition at 30 µg/mL in the experiment on Aspergillus niger [2] stood at 34 mm; in the experiment with Klebsiella pneumoniae [3] it was 32 mm; in the experiment on Staphylococcus aureus [4], 30 mm; in the experiment with Fusarium oxysporum [5], 31 mm; in the experiment on Aspergillus flavus [7] it was 30 mm; with Xanthomonas oryzae [8], 33 mm. Also, the zone of inhibition at 30 µg/mL in the experiment on Escherichia coli [12] turned out to be 32 mm.

In the case of `CC(C)[C@H](NC(=O)CNC(=O)Nc1ccccc1F)C(=O)NCC(=O)N[C@H](C(=O)N1CCC[C@H]1C(=O)N1CCC(c2noc3cc(F)ccc23)CC1)C(C)C` ({NH(2-F-phenyl)-CO}-GVGVP-X1), the MIC in the experiment with Escherichia coli [14] stood at 7.75 µg/mL (≈ 10.1 µM); against Staphylococcus aureus [15], 6.75 µg/mL (≈ 8.8 µM); in the experiment with Klebsiella pneumoniae [16] it was 5.25 µg/mL (≈ 6.85 µM); with Aspergillus flavus [10] it was 5.75 µg/mL (≈ 7.5 µM); against Aspergillus niger [11], 5 µg/mL (≈ 6.52 µM); in the experiment on Xanthomonas oryzae [17] it was 6.75 µg/mL (≈ 8.8 µM). The compound further yielded a minimum inhibitory concentration (MIC) in the experiment with Fusarium oxysporum [13] of 7 µg/mL (≈ 9.13 µM). The zone of inhibition at 30 µg/mL turned out to be 36 mm with Aspergillus niger [2]; 33 mm with Klebsiella pneumoniae [3]; 30 mm in the experiment on Staphylococcus aureus [4]; 33 mm in the experiment on Fusarium oxysporum [5]; 32 mm in the experiment on Aspergillus flavus [7]; 35 mm with Xanthomonas oryzae [8]. The zone of inhibition at 30 µg/mL in the experiment on Escherichia coli [12] worked out at 34 mm.

As for `O=C(CNC(=O)Nc1ccccc1F)NCC(=O)N[C@@H](Cc1ccccc1)C(=O)N1CCC[C@H]1C(=O)N1CCC(c2noc3cc(F)ccc23)CC1` ({NH(2-F-phenyl)-CO}-GGFP-X1), the MIC worked out at 12 µg/mL (≈ 16.8 µM) against Escherichia coli [14]; 11 µg/mL (≈ 15.4 µM) with Staphylococcus aureus [15]; 9 µg/mL (≈ 12.6 µM) against Klebsiella pneumoniae [16]; 13 µg/mL (≈ 18.2 µM) in the experiment with Aspergillus flavus [10]; 9 µg/mL (≈ 12.6 µM) against Aspergillus niger [11]; 9 µg/mL (≈ 12.6 µM) against Xanthomonas oryzae [17]. Besides, inhibition of growth in the experiment with Fusarium oxysporum [13] (MIC) required 14 µg/mL (≈ 19.6 µM). In addition, the zone of inhibition at 30 µg/mL worked out at 34 mm with Aspergillus niger [2]; 27 mm in the experiment with Klebsiella pneumoniae [3]; 25 mm in the experiment on Staphylococcus aureus [4]; 31 mm in the experiment with Fusarium oxysporum [5]; 29 mm in the experiment with Aspergillus flavus [7]; 29 mm in the experiment on Xanthomonas oryzae [8]. For the same compound, the zone of inhibition at 30 µg/mL with Escherichia coli [12] turned out to be 31 mm.

With `CC(C)[C@H](NC(=O)CNC(=S)Nc1ccccc1F)C(=O)NCC(=O)N[C@H](C(=O)N1CCC[C@H]1C(=O)N1CCC(c2noc3cc(F)ccc23)CC1)C(C)C` ({Thiocarbamoyl(N-2-FPh)}-GVGVP-X1), the MIC in the experiment with Escherichia coli [14] was found to be 7.25 µg/mL (≈ 9.26 µM); in the experiment with Staphylococcus aureus [15], 6.25 µg/mL (≈ 7.98 µM); with Klebsiella pneumoniae [16], 5 µg/mL (≈ 6.39 µM); in the experiment with Aspergillus flavus [10], 5.5 µg/mL (≈ 7.03 µM); against Aspergillus niger [11] it was 4.75 µg/mL (≈ 6.07 µM); against Xanthomonas oryzae [17], 6.25 µg/mL (≈ 7.98 µM). In the experiment on Fusarium oxysporum [13], this compound came in with an MIC of 6.75 µg/mL (≈ 8.62 µM). Moreover, the zone of inhibition at 30 µg/mL in the experiment on Aspergillus niger [2] worked out at 37 mm; in the experiment with Klebsiella pneumoniae [3], 35 mm; in the experiment with Staphylococcus aureus [4], 31 mm; in the experiment with Fusarium oxysporum [5] it was 35 mm; in the experiment on Aspergillus flavus [7] it was 33 mm; in the experiment with Xanthomonas oryzae [8], 36 mm. In the experiment on Escherichia coli [12], the zone of inhibition at 30 µg/mL is 35 mm.

For the compound `O=C(CNC(=S)Nc1ccccc1F)N[C@@H](Cc1ccccc1)C(=O)NCC(=O)N[C@@H](Cc1ccccc1)C(=O)N1CCC[C@H]1C(=O)N1CCC(c2noc3cc(F)ccc23)CC1` ({Thiocarbamoyl(N-2-FPh)}-GFGFP-X1), the MIC was 4.75 µg/mL (≈ 5.4 µM) against Escherichia coli [14]; 4 µg/mL (≈ 4.55 µM) in the experiment on Staphylococcus aureus [15]; 3 µg/mL (≈ 3.41 µM) against Klebsiella pneumoniae [16]; 4.5 µg/mL (≈ 5.12 µM) in the experiment on Aspergillus flavus [10]; 3 µg/mL (≈ 3.41 µM) against Aspergillus niger [11]; 4.75 µg/mL (≈ 5.4 µM) in the experiment with Xanthomonas oryzae [17]. The compound further registered an MIC against Fusarium oxysporum [13] of 4 µg/mL (≈ 4.55 µM). Also, the zone of inhibition at 30 µg/mL was found to be 41 mm in the experiment on Aspergillus niger [2]; 37 mm in the experiment on Klebsiella pneumoniae [3]; 36 mm with Staphylococcus aureus [4]; 40 mm with Fusarium oxysporum [5]; 36 mm in the experiment on Aspergillus flavus [7]; 41 mm in the experiment with Xanthomonas oryzae [8]. Besides, in the experiment with Escherichia coli [12], the zone of inhibition at 30 µg/mL came to 41 mm.
